Assay results taken from ChEMBL document CHEMBL1125107, “Cephalosporin 3'-quinolone esters with a dual mode of action” (J Med Chem, 1990).
Values after ≈ are worked out from the molar mass of the structure shown.

Legend:
Escherichia coli [1] = test: Evaluated for the minimum inhibitory concentration against Escherichia coli UB 1005; format: functional
Method in brief: (§1)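 MIC by serial 2-fold dilution in Mueller-Hinton broth; results given as minimum inhibitory concentrations (nmol/mL).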

Pseudomonas aeruginosa [2] = test: Evaluated for the minimum inhibitory concentration against Pseudomonas aeruginosa 18S/H ( Class Id beta-lactamase overproducer); format: functional; method in brief: as §1
Pseudomonas aeruginosa [3] = test: Minimum inhibitory concentration against Pseudomonas aeruginosa ATCC 27853; format: functional
Method in brief: (§2)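 Broth MIC determination: serial 2-fold dilutions in Mueller-Hinton broth by standard methodology; the lowest concentration inhibiting growth is reported as the MIC, in nmol/mL.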

Proteus vulgaris [4] = test: Evaluated for the minimum inhibitory concentration against Proteus vulgaris 1028 BC ( Class Ic beta-lactamase overproducer); format: functional; method in brief: as §1
Streptococcus pneumoniae [5] = test: Minimum inhibitory concentration against Streptococcus pneumoniae 6301; format: functional; method in brief: as §2
Streptococcus pyogenes [6] = test: Minimum inhibitory concentration against Streptococcus pyogenes 4; format: functional; method in brief: as §2
Staphylococcus aureus [7] = test: Minimum inhibitory concentration against Staphylococcus aureus 95 (Methicillin-resistant, high-level beta-lactamase producer); format: functional
Method in brief: (§3)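 Serial 2-fold broth dilution in Mueller-Hinton broth, run by standard methodology; read-out is the minimum inhibitory concentration (MIC).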

Citrobacter freundii = test: In vitro antibacterial activity was determined against Citrobacter freundii BS-16; format: functional; method in brief: as §1
Enterobacter cloacae [8] = test: In vitro antibacterial activity was determined against Enterobacter cloacae P99 (Class Ia beta-lactamase overproducer); format: functional; method in brief: as §1
Escherichia coli [9] = test: In vivo effective dose against mice infected with Escherichia coli 257; format: functional
Method in brief: (§4)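 Mouse protection test against systemic infection, run by literature procedures; the compound was given subcutaneously, and the effective dose (ED50, mg/kg) was determined.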

Escherichia coli [10] = test: In vitro antibacterial activity was determined against Escherichia coli DC-O; format: functional; method in brief: as §1
Escherichia coli [11] = test: In vitro antibacterial activity was determined against Escherichia coli TEM-1 (TEM-1 (class IIIa) beta-lactamase producer); format: functional; method in brief: as §1
Micrococcus luteus = test: In vitro antibacterial activity was determined against Micrococcus luteus PCI; format: functional; method in brief: as §1
Proteus mirabilis [12] = test: In vitro antibacterial activity was determined against Proteus mirabilis 90; format: functional; method in brief: as §1
Proteus vulgaris [13] = test: In vitro antibacterial activity was determined against Proteus vulgaris 1028 BC (Class Ic beta-lactamase overproducer); format: functional; method in brief: as §1
Serratia marcescens = test: In vitro antibacterial activity was determined against Serratia marcescens 1071; format: functional; method in brief: as §2
Staphylococcus aureus [14] = test: In vitro antibacterial activity was determined against Staphylococcus aureus 1059B ( inducible, high level beta-lactamase producer); format: functional; method in brief: as §2
Staphylococcus aureus [15] = test: In vitro antibacterial activity was determined against Staphylococcus aureus ATCC 29213 (inducible, low level beta-lactamase producer); format: functional; method in brief: as §3
Streptococcus pyogenes [16] = test: In vivo effective dose against mice infected with streptococcus pyogenes 4; format: functional; method in brief: as §4
Streptococcus pneumoniae [17] = test: (§5) In vitro antibacterial activity was determined against Streptococcus pneumoniae 6301; format: functional; method in brief: as §2
Streptococcus pneumoniae [18] = test: as §5; format: functional; method in brief: as §2; remark: listed apart in the source
Streptococcus pyogenes [19] = test: In vitro antibacterial activity was determined against Streptococcus pyogenes 4; format: functional; method in brief: as §2
Pseudomonas aeruginosa [20] = test: In vitro antibacterial activity was determined against Pseudomonas aeruginosa 18S/H (Class Id beta-lactamase overproducer); format: functional; method in brief: as §2
Pseudomonas aeruginosa [21] = test: In vitro antibacterial activity was determined against Pseudomonas aeruginosa ATCC 27853; format: functional; method in brief: as §2
Enterococcus faecalis = test: In vitro antibacterial activity was determined against Enterococcus faecalis ATCC 29212; format: functional; method in brief: as §1
Staphylococcus aureus [22] = test: In vitro antibacterial activity was determined against Staphylococcus aureus 95 (Methicillin-resistant, high-level beta-lactamase producer); format: functional; method in brief: as §3
Proteus vulgaris [23] = test: In vitro antibacterial activity was determined against Proteus vulgaris 1028BC (Class Ic beta-lactamase overproducer; format: functional; method in brief: as §1
Staphylococcus aureus [24] = test: In vitro antibacterial activity was determined against Staphylococcus aureus 1059B (inducible, high level beta-lactamase producer); format: functional; method in brief: as §3
Proteus vulgaris [25] = test: Minimum inhibitory concentration against Proteus vulgaris 1028 BC (Class Ic beta-lactamase overproducer); format: functional; method in brief: as §2
Pseudomonas aeruginosa [26] = test: Evaluated for the minimum inhibitory concentration against Pseudomonas aeruginosa 18S/H (Class Id beta-lactamase overproducer); format: functional; method in brief: as §1
Proteus mirabilis [27] = test: Evaluated for the minimum inhibitory concentration against Proteus mirabilis 90
Enterobacter cloacae [28] = test: Evaluated for the minimum inhibitory concentration against Enterobacter cloacae P99 ( Class Ia beta-lactamase overproducer); format: functional; method in brief: as §1
Proteus vulgaris [29] = test: Evaluated for the minimum inhibitory concentration against Proteus vulgaris 1028 BC ( Class Ic beta-lactamase overproducer; format: functional; method in brief: as §1
Staphylococcus aureus [30] = test: Evaluated for the minimum inhibitory concentration against Staphylococcus aureus ATCC 29213 ( inducible, low level beta-lactamase producer); format: functional; method in brief: as §3
Staphylococcus aureus [31] = test: Evaluated for the minimum inhibitory concentration against Staphylococcus aureus 1059B ( inducible, high level beta-lactamase producer); format: functional; method in brief: as §3
[32] = Half life period in rat after (i.v.) administration of a dose of 20 mg/kg; format: ADME, organism-based; parameters: dose 20 mg/kg, route intravenous; conditions: in vivo, iv
Method in brief: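 Rats given 20 mg/kg iv; plasma half-life determined.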

[33] = Evaluated for its stability in human plasma pH 6.5 at 37 degrees Celsius as determined by HPLC analysis; format: ADME
Escherichia coli [34] = test: In vitro antibacterial activity was determined against Escherichia coli UB 1005; format: functional; method in brief: as §1
[35] = Toxicity was determined; format: organism-based; conditions: mouse, in vivo
Method in brief: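 Acute toxicity in mice after intravenous dosing, expressed as LD50 (mg/kg iv).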

Staphylococcus aureus [36] = test: In vitro antibacterial activity was determined against Staphylococcus aureus ATCC 29213 ( inducible, low level beta-lactamase producer); format: functional; method in brief: as §2
Pseudomonas aeruginosa [37] = test: In vitro antibacterial activity was determined against Pseudomonas aeruginosa 18S/H ( Class Id beta-lactamase overproducer); format: functional; method in brief: as §2
[38] = Evaluated for its stability in Mueller-Hinton broth at 37 degrees Celsius as determined by HPLC analysis; conditions: pH 6.5

Row | Compound | MIC (Escherichia coli [1]) | MIC (Pseudomonas aeruginosa [2]) | MIC (Pseudomonas aeruginosa [3]) | MIC (Streptococcus pneumoniae [5]) | MIC (Streptococcus pyogenes [6]) | MIC (Staphylococcus aureus [7]) | MIC (Citrobacter freundii) | MIC (Enterobacter cloacae [8]) | MIC (Escherichia coli [11]) | MIC (Proteus mirabilis [12]) | MIC (Proteus vulgaris [13]) | MIC (Serratia marcescens) | MIC (Staphylococcus aureus [14]) | MIC (Staphylococcus aureus [15]) | MIC (Streptococcus pneumoniae [18]) | MIC (Streptococcus pyogenes [19]) | MIC (Pseudomonas aeruginosa [20]) | MIC (Pseudomonas aeruginosa [21]) | MIC (Enterococcus faecalis) | MIC (Staphylococcus aureus [22]) | further results
1 | CCn1cc(C(=O)OCC2=C(C(=O)O)N3C(=O)[C@@H](NC(=O)/C(=N/OC)c4csc(N)n4)C3SC2)c(=O)c2cc(F)c(N3CCCC3)cc21 (stereo partly drawn) | 0.5 µg/mL (≈ 0.715 µM) | 32 µg/mL (≈ 45.7 µM) | > 128 µg/mL | < 0.008 µg/mL | 1 µg/mL (≈ 1.43 µM) | 0.5 µg/mL (≈ 0.715 µM) | – | – | – | – | – | – | – | – | – | – | – | – | – | – | MIC (Proteus vulgaris [4]): 4 µg/mL (≈ 5.72 µM)
2 | CN1CCN(c2c(F)cc3c(=O)c(C(=O)O)cn(CCF)c3c2F)CC1 [FLEROXACIN] | – | – | – | – | – | – | 1 µg/mL (≈ 2.71 µM) | 0.125 µg/mL (≈ 0.338 µM) | 0.125 µg/mL (≈ 0.338 µM) | 0.5 µg/mL (≈ 1.35 µM) | 0.25 µg/mL (≈ 0.677 µM) | 0.25 µg/mL (≈ 0.677 µM) | 0.5 µg/mL (≈ 1.35 µM) | 0.5 µg/mL (≈ 1.35 µM) | 4 µg/mL (≈ 10.8 µM) | 1 µg/mL (≈ 2.71 µM) | 2 µg/mL (≈ 5.42 µM) | 4 µg/mL (≈ 10.8 µM) | 4 µg/mL (≈ 10.8 µM) | 0.5 µg/mL (≈ 1.35 µM) | ED50 (Escherichia coli [9]): 0.4 mg/kg; MIC (Escherichia coli [10]): 1.19 µM (≈ 0.44 µg/mL); MIC (Micrococcus luteus): 38.2 µM (≈ 14.1 µg/mL); ED50 (Streptococcus pyogenes [16]): 183 mg/kg; MIC (Streptococcus pneumoniae [17]): 9.53 µM (≈ 3.52 µg/mL)
3 | CCn1cc(C(=O)O)c(=O)c2cc(F)c(N3CCSCC3)cc21 | – | – | – | – | – | – | 16 µg/mL (≈ 47.6 µM) | 0.125 µg/mL (≈ 0.372 µM) | 0.5 µg/mL (≈ 1.49 µM) | 16 µg/mL (≈ 47.6 µM) | – | 0.25 µg/mL (≈ 0.743 µM) | – | 0.063 µg/mL (≈ 0.187 µM) | 16 µg/mL (≈ 47.6 µM) | 8 µg/mL (≈ 23.8 µM) | 1 µg/mL (≈ 2.97 µM) | – | 1 µg/mL (≈ 2.97 µM) | 0.063 µg/mL (≈ 0.187 µM) | MIC (Proteus vulgaris [23]): 0.5 µg/mL (≈ 1.49 µM); MIC (Staphylococcus aureus [24]): 0.125 µg/mL (≈ 0.372 µM)
4 | CN1CCN(c2c(F)cc3c(=O)c(C(=O)OCC4=C(C(=O)O)N5C(=O)[C@@H](NC=O)C5SC4)cn(CCF)c3c2F)CC1 (stereo partly drawn) | 32 µg/mL (≈ 52.5 µM) | – | > 128 µg/mL | 0.25 µg/mL (≈ 0.41 µM) | 0.25 µg/mL (≈ 0.41 µM) | 32 µg/mL (≈ 52.5 µM) | – | – | – | – | – | – | – | – | – | – | – | – | – | – | MIC (Proteus vulgaris [25]): 0.5 µg/mL (≈ 0.82 µM); MIC (Pseudomonas aeruginosa [26]): 64 µg/mL (≈ 105 µM); MIC (Proteus mirabilis [27]): 32 µg/mL (≈ 52.5 µM)
5 | CCn1cc(C(=O)O)c(=O)c2cc(F)c(N3CCN(C=O)CC3)cc21 [4-N-FORMYL-1-PIPERAZINYL-NORFLOXACIN] | – | 2 µg/mL (≈ 5.76 µM) | 16 µg/mL (≈ 46.1 µM) | 8 µg/mL (≈ 23 µM) | 8 µg/mL (≈ 23 µM) | 1 µg/mL (≈ 2.88 µM) | – | – | – | – | – | – | – | – | – | – | – | – | – | – | MIC (Enterobacter cloacae [28]): 0.5 µg/mL (≈ 1.44 µM); MIC (Proteus vulgaris [29]): 0.5 µg/mL (≈ 1.44 µM); MIC (Staphylococcus aureus [30]): 1 µg/mL (≈ 2.88 µM); MIC (Staphylococcus aureus [31]): 1 µg/mL (≈ 2.88 µM)
6 | CCn1cc(C(=O)OCC2=C(C(=O)O)N3C(=O)[C@@H](NC(=O)COc4ccccc4)C3SC2)c(=O)c2cc3c(cc21)OCO3 (stereo partly drawn) | – | – | – | – | – | – | 2 µg/mL (≈ 3.29 µM) | 0.5 µg/mL (≈ 0.823 µM) | 1 µg/mL (≈ 1.65 µM) | 4 µg/mL (≈ 6.58 µM) | 0.25 µg/mL (≈ 0.411 µM) | 1 µg/mL (≈ 1.65 µM) | 0.5 µg/mL (≈ 0.823 µM) | – | – | – | – | > 256 µg/mL | 64 µg/mL (≈ 105 µM) | 4 µg/mL (≈ 6.58 µM) | half-life [32]: 0.217 h; half-life [33]: 6 h; MIC (Escherichia coli [34]): 32 µg/mL (≈ 52.7 µM); LD50 [35]: > 500 mg/kg; MIC (Staphylococcus aureus [36]): 0.25 µg/mL (≈ 0.411 µM); MIC (Pseudomonas aeruginosa [37]): 16 µg/mL (≈ 26.3 µM); half-life [38]: 11.2 h
